Marks after values point to notes of the source that are not given here.
Assays:
[1] = assay type: in vivo, female Sprague-Dawley rats; conditions: 15 U/kg s.c.; for steady plasma concentrations (unit/L) up to: high-fat-fed rats, n = 6, unmetabolised glargine
[2] = tested on: Akt (phospho-Ser473-Akt / total Akt); test: Western blot of phosphorylated and total Akt in mammary tumours; assay type: in vivo, female Sprague-Dawley rats; conditions: mammary tumours 4 h after last s.c. injection, 15 U/kg
Method in brief: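 High-fat-fed, MNU-treated female Sprague-Dawley rats received saline or insulin s.c. 5 days/week for 6 weeks. Palpable mammary tumours were collected under ketamine/xylazine/acepromazine anaesthesia 4 h after the last injection, halved, and one half was snap-frozen in liquid nitrogen for Western blotting of phosphorylated and total Akt.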

[3] = assay type: in vivo, female Sprague-Dawley rats; conditions: for Final body weight: after 6 weeks of 15 U/kg s.c. 5 days per week; for Final body weight / Food intake / Body weight increase: mean ± S.E.M., n = 30; for Food intake: average over the treatment period; for Body weight increase: over 6 weeks of treatment; for blood glucose levels before the injection vs control or detemir groups: over the treatment period, n = 30 per group
Method in brief: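 Female Sprague-Dawley rats on a high-fat diet (40% of calories) from 4 weeks of age were given MNU 485 μmol/kg s.c. 1 week later. Light cycle was shifted to 13:00–01:00 h. At 9 weeks, rats were randomised (n = 30/group) to saline or insulin s.c. at 11:00–12:00 h, 5 days/week, ramped 5→10→15 U/kg. Tail-nick glucometer glucose was taken before and 4 h post-injection three times weekly. Data are mean ± s.e.m., analysed by ANOVA and Waller–Duncan test.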

[4] = tested on: MNU-induced mammary tumours; test: N-methyl-N-nitrosourea; assay type: in vivo, female Sprague-Dawley rats; conditions: for number of tumours per rat (tumour multiplicity, all rats): including rats bearing no tumour, 15 U/kg/day s.c. 5 days a week, at 6 weeks of treatment, high-fat diet, MNU, mean ± S.E.M., n = 30 per group; for increase of mammary tumour number in tumour-bearing rats compared with controls: end of study, significant for glargine only
[5] = ref not given, cited from earlier work

## detemir
[1]
  steady plasma concentrations (unit/L) up to: up to 9 h
[2]
  ratio of phosphorylated (active) Akt to total Akt vs control group: higher
[3]
  Final body weight: 338 ± 6 g
  Food intake: 19.7 ± 0.8 g/day
  Body weight increase: 80.7 ± 3.9 g
[4]
  number of tumours per rat (tumour multiplicity, all rats): 1.4 ± 0.4
  increase of mammary tumour number in tumour-bearing rats compared with controls: approximately doubled

## glargine
[1]
  steady plasma concentrations (unit/L) up to: up to 9 h
[1]; insulin-resistant rats, partial recovery of plasma glucose at 9 h
  peak of glucose-lowering action: 1.5 to 4 h
[2]
  ratio of phosphorylated (active) Akt to total Akt vs control group: higher
[5]; humans
  sustained action after subcutaneous injection in humans: over 20 h
[5]; species not given, general statement
  sustained action after subcutaneous injection: up to 24 h
[3]
  Final body weight: 343 ± 5 g
  Food intake: 21.1 ± 1.2 g/day
  Body weight increase: 93.8 ± 4.4 g
  blood glucose levels before the injection vs control or detemir groups: slightly higher
[4]
  number of tumours per rat (tumour multiplicity, all rats): 1.5 ± 0.4
  increase of mammary tumour number in tumour-bearing rats compared with controls: 2 fold

## NPH: NPH (unmodified human insulin), purchased from Eli Lilly, Canada
[3]
  Final body weight: 346 ± 7 g
  Food intake: 21.1 ± 1.4 g/day
  Body weight increase: 98.7 ± 4.5^a g
  blood glucose levels before the injection vs control or detemir groups: slightly higher
[4]
  increase of mammary tumour number in tumour-bearing rats compared with controls: approximately doubled
